# Assay results published in ChEMBL document CHEMBL2346536, “Biscatecholate-monohydroxamate mixed ligand siderophore-carbacephalosporin conjugates are selective sideromycin antibiotics that target Acinetobacter baumannii” (2013).
# Calls of active or inactive are those of the source. The rule behind the calls is not given here.
# What was measured:
# Escherichia coli = assay: Antibacterial activity against Escherichia coli ATCC 25922 after 18 hrs by broth microdilution method; format: functional; details: ATCC 25922, 18 h
# Summary of the method: (§1)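 Broth microdilution MICs per CLSI guidelines, read by visual end point; each compound tested in triplicate.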
# Klebsiella aerogenes = assay: Antibacterial activity against Enterobacter aerogenes ATCC 35029 after 18 hrs by broth microdilution method; format: functional; details: ATCC 35029, 18 h; summary of the method: as §1
# Staphylococcus aureus [1] = assay: Antibacterial activity against Staphylococcus aureus SG 511 after 18 hrs by broth microdilution method; format: functional; details: SG 511, 18 h; summary of the method: as §1
# Enterococcus faecium = assay: Antibacterial activity against Enterococcus faecium NCTC 7171 after 18 hrs by broth microdilution method; format: functional; details: NCTC 7171, 18 h; summary of the method: as §1
# Klebsiella pneumoniae = assay: Antibacterial activity against Klebsiella pneumoniae ATCC 700603 after 18 hrs by broth microdilution method; format: functional; details: ATCC 700603, 18 h; summary of the method: as §1
# Acinetobacter baumannii [2] = assay: Antibacterial activity against Acinetobacter baumannii ATCC 17961 after 18 hrs by broth microdilution method; format: functional; details: ATCC 17961, 18 h; summary of the method: as §1
# Pseudomonas aeruginosa = assay: Antibacterial activity against Pseudomonas aeruginosa ATCC 27853 after 18 hrs by broth microdilution method; format: functional; details: ATCC 27853, 18 h; summary of the method: as §1
# Staphylococcus aureus [3] = assay: Antibacterial activity against Staphylococcus aureus SG 511 in Fe(3)-deficient Mueller-Hinton no.2 broth media after 18 hrs by broth microdilution method; format: functional; details: SG 511, 18 h
# Summary of the method: (§2)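 CLSI broth microdilution in cation-adjusted Mueller–Hinton no. 2 broth. The iron-deficient broth contained 100 μM 2,2′-bipyridine and the iron-supplemented broth 100 μM FeCl₃. MIC was read by visual end point, each compound in triplicate.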
# Staphylococcus aureus [4] = assay: Antibacterial activity against Staphylococcus aureus SG 511 in Fe(3)-supplemented Mueller-Hinton no.2 broth media after 18 hrs by broth microdilution method; format: functional; details: SG 511, 18 h; summary of the method: as §2
# Acinetobacter baumannii [5] = assay: Antibacterial activity against Acinetobacter baumannii ATCC 17961 in Fe(3)-deficient Mueller-Hinton no.2 broth media after 18 hrs by broth microdilution method; format: functional; details: ATCC 17961, 18 h; summary of the method: as §2
# Acinetobacter baumannii [6] = assay: Antibacterial activity against Acinetobacter baumannii ATCC 17961 in Fe(3)-supplemented Mueller-Hinton no.2 broth media after 18 hrs by broth microdilution method; format: functional; details: ATCC 17961, 18 h; summary of the method: as §2
# Staphylococcus aureus [7] = assay: Antibacterial activity against Staphylococcus aureus SG 511 in Fe(3)-supplemented Mueller-Hinton no.2 broth media assessed as diameter of growth inhibition zone after 18 to 24 hrs by agar diffusion assay; format: functional, organism-based
# Summary of the method: (§3)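 Modified Kirby–Bauer agar diffusion on Mueller–Hinton no. 2 agar, made iron-deficient with 100 μM 2,2′-bipyridine or iron-supplemented with 100 μM FeCl₃. Read-out was growth inhibition zone diameter (mm), averaged over three independent trials.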
# Staphylococcus aureus [8] = assay: Antibacterial activity against Staphylococcus aureus SG 511 in Fe(3)-deficient Mueller-Hinton no.2 broth media assessed as diameter of growth inhibition zone after 18 to 24 hrs by agar diffusion assay; format: functional, organism-based; summary of the method: as §3
# Acinetobacter baumannii [9] = assay: Antibacterial activity against Acinetobacter baumannii ATCC 17961 in Fe(3)-supplemented Mueller-Hinton no.2 broth media assessed as diameter of growth inhibition zone after 18 to 24 hrs by agar diffusion assay; format: functional; summary of the method: as §3
# Acinetobacter baumannii [10] = assay: Antibacterial activity against Acinetobacter baumannii ATCC 17961 in Fe(3)-deficient Mueller-Hinton no.2 broth media assessed as diameter of growth inhibition zone after 18 to 24 hrs by agar diffusion assay; format: functional; summary of the method: as §3
# Staphylococcus aureus [11] = assay: Antibacterial activity against Staphylococcus aureus SG 511 at 0.5 mM after 18 to 24 hrs by agar diffusion assay in presence of Fe3-complex of N-[5-(3-{[4-(2,3-Dihydroxy-benzoylamino)-butyl]-[3-(2,3-dihydroxy-benzoylamino)-propyl]-carbamoyl}-propionylamino)-pentyl]-N-hydroxy-succinamic acid; format: functional, organism-based
# Summary of the method: (§4)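 Paper-strip competition on agar. LB cultures grown 18–24 h were suspended in 0.9% saline at […] (0.5 McFarland), then 0.1 mL was mixed into 34 mL MHII agar + 2,2′-bipyridine at 47 °C. Strips were soaked in 0.5 mM sideromycin or 2.0 mM siderophore (1:10 DMSO:MeOH). Plates ran 37 °C for 18–24 h and were photographed at 48 h.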
# Staphylococcus aureus [12] = assay: Antibacterial activity against Staphylococcus aureus SG 511 at 0.5 mM after 18 to 24 hrs by agar diffusion assay in presence of N-[5-(3-{[4-(2,3-Dihydroxy-benzoylamino)-butyl]-[3-(2,3-dihydroxy-benzoylamino)-propyl]-carbamoyl}-propionylamino)-pentyl]-N-hydroxy-succinamic acid; format: functional, organism-based; summary of the method: as §4
# Acinetobacter baumannii [13] = assay: Antibacterial activity against Acinetobacter baumannii ATCC 17961 at 0.5 mM after 18 to 24 hrs by agar diffusion assay in presence of Fe3-complex of N-[5-(3-{[4-(2,3-Dihydroxy-benzoylamino)-butyl]-[3-(2,3-dihydroxy-benzoylamino)-propyl]-carbamoyl}-propionylamino)-pentyl]-N-hydroxy-succinamic acid; format: functional, organism-based; summary of the method: as §4
# Acinetobacter baumannii [14] = assay: Antibacterial activity against Acinetobacter baumannii ATCC 17961 at 0.5 mM after 18 to 24 hrs by agar diffusion assay in presence of N-[5-(3-{[4-(2,3-Dihydroxy-benzoylamino)-butyl]-[3-(2,3-dihydroxy-benzoylamino)-propyl]-carbamoyl}-propionylamino)-pentyl]-N-hydroxy-succinamic acid; format: functional, organism-based; summary of the method: as §4
compound,measurement,setting,value
N[C@@H](C(=O)N[C@@H]1C(=O)N2C(C(=O)O)=C(Cl)CC[C@H]12)c1ccccc1 [LORACARBEF ANHYDROUS],MIC,Escherichia coli,2 µM
same,MIC,Klebsiella aerogenes,> 128 µM
same,MIC,Staphylococcus aureus [1],1 µM
same,MIC,Enterococcus faecium,32 µM
same,MIC,Klebsiella pneumoniae,128 µM
same,MIC,Acinetobacter baumannii [2],> 128 µM
same,MIC,Pseudomonas aeruginosa,> 128 µM
O=C(CCC(=O)N(CCCCNC(=O)c1cccc(O)c1O)CCCNC(=O)c1cccc(O)c1O)NCCCCCN(O)C(=O)CCC(=O)N1CCN(c2cc3c(cc2F)c(=O)c(C(=O)O)cn3C2CC2)CC1,MIC,Escherichia coli,> 128 µM
same,MIC,Klebsiella aerogenes,> 128 µM
same,MIC,Staphylococcus aureus [1],> 128 µM
same,MIC,Enterococcus faecium,> 128 µM
same,MIC,Klebsiella pneumoniae,> 128 µM
same,MIC,Acinetobacter baumannii [2],> 128 µM
same,MIC,Pseudomonas aeruginosa,> 128 µM
O=C(O)c1cn(C2CC2)c2cc(N3CCNCC3)c(F)cc2c1=O [CIPROFLOXACIN],MIC,Escherichia coli,< 0.015 µM
same,MIC,Klebsiella aerogenes,< 0.015 µM
same,MIC,Staphylococcus aureus [1],0.5 µM
same,MIC,Enterococcus faecium,8 µM
same,MIC,Klebsiella pneumoniae,0.25 µM
same,MIC,Acinetobacter baumannii [2],0.25 µM
same,MIC,Pseudomonas aeruginosa,0.125 µM
O=C(O)CCC(=O)N(O)CCCCCNC(=O)CCC(=O)N(CCCCNC(=O)c1cccc(O)c1O)CCCNC(=O)c1cccc(O)c1O,MIC,Escherichia coli,> 128 µM
same,MIC,Klebsiella aerogenes,> 128 µM
same,MIC,Staphylococcus aureus [1],> 128 µM
same,MIC,Enterococcus faecium,> 128 µM
same,MIC,Klebsiella pneumoniae,> 128 µM
same,MIC,Acinetobacter baumannii [2],> 128 µM
same,MIC,Pseudomonas aeruginosa,> 128 µM
O=C(CCC(=O)N(CCCCNC(=O)c1cccc(O)c1O)CCCNC(=O)c1cccc(O)c1O)NCCCCCN(O)C(=O)CCC(=O)N[C@H](C(=O)N[C@@H]1C(=O)N2C(C(=O)O)=C(Cl)CC[C@H]12)c1ccccc1,MIC,Staphylococcus aureus [3],32 µM
same,MIC,Staphylococcus aureus [4],64 µM
same,MIC,Acinetobacter baumannii [5],0.0078 µM
same,MIC,Acinetobacter baumannii [6],0.5 µM
same,Activity,Staphylococcus aureus [7],Active
same,Activity,Staphylococcus aureus [8],Active
same,diameter of the inhibition zone (DIZ),Acinetobacter baumannii [9],16.2 mm
same,diameter of the inhibition zone (DIZ),Acinetobacter baumannii [10],20.6 mm
same,Activity,Staphylococcus aureus [11],Active
same,Activity,Staphylococcus aureus [12],Active
same,Activity,Acinetobacter baumannii [13],inactive
same,Activity,Acinetobacter baumannii [14],inactive
same,MIC,Escherichia coli,8 µM
same,MIC,Klebsiella aerogenes,> 128 µM
same,MIC,Staphylococcus aureus [1],32 µM
same,MIC,Enterococcus faecium,> 128 µM
same,MIC,Klebsiella pneumoniae,> 128 µM
same,MIC,Acinetobacter baumannii [2],0.125 µM
same,MIC,Pseudomonas aeruginosa,> 128 µM
